We go through two compounds from ChEMBL document CHEMBL1641400, “Synthesis of essramycin and comparison of its antibacterial activity” (J Nat Prod, 2010).

Data set [1] is described as follows: Kinetic solubility in water. The data set is classed as physicochemical.
Data set [2] can be described thus: Thermodynamic solubility in water after 72 hrs. The data set is classed as physicochemical. Particulars: read-out: Therm_solubility.
Data set [3] is described as follows: Protein binding in LB assay broth (above 30 kDa) by ultra filtration method. It is filed as ADME. Particulars: read-out: PB (converted).
Data set [4] in a line: Thermodynamic solubility in phosphate buffer at pH 7.4 after 72 hrs. It is filed as physicochemical. As to conditions: read-out: Therm_solubility.
Data set [5] can be described thus: Kinetic solubility in phosphate buffer at pH 7.4. The data set is classed as physicochemical.
In data set [6] the test system is Escherichia coli. Nature of the data set: Antibacterial activity against Escherichia coli ATCC 25922 up to 64 ug/ml after 24 hrs by broth dilution assay. The data set is classed as functional, organism-based. The procedure, abridged: (§1)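 Triplicate broth microdilution in LB and MH broths. Overnight LB cultures were diluted 40-fold into fresh broth and shaken 1 h at 37 °C to mid-log (OD600 ≈ 0.6). They were then diluted to 5 × 10⁵ cfu/mL into 2-fold serial dilutions from 64 to 0.03 µg/mL (≤1.28% DMSO) and held 24 h at 37 °C. MIC is the lowest concentration with no visible growth. Tetracycline, vancomycin and colistin served as positive controls.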
A general note: Broth dilution looks for growth in wells or tubes with falling amounts of substance.

Data set [7] relates to Klebsiella pneumoniae. The data set can be described thus: Antibacterial activity against Klebsiella pneumoniae ATCC 700603 after 24 hrs by disc diffusion assay. The data set is classed as functional, organism-based. The procedure, abridged: (§2)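 LB broth cultures were grown to mid-log (OD600 ≈ 0.6) as for broth MIC and streaked as lawns on LB agar. Sterile filter paper discs were loaded with 10 µL of 2-fold serial dilutions (32 to 1 µg/mL) and placed on the lawns. Inhibition zones were measured after 24 h at 37 °C.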
In general terms: A growth-free zone around the sample is the usual read-out of agar diffusion tests.

The subject of a further data set is Bacillus subtilis. The data set can be described thus: Antibacterial activity against Bacillus subtilis ATCC 6051 compound formulated with carboxymethylcellulose. The data set is classed as functional, organism-based.
In data set [8] the test system is Klebsiella pneumoniae. The data set can be described thus: Antibacterial activity against Klebsiella pneumoniae ATCC 700603 up to 64 ug/ml after 24 hrs by broth dilution assay. The data set is classed as functional, organism-based. The procedure, abridged:
as §1

For data set [9], the system named is Pseudomonas aeruginosa. The data set can be described thus: Antibacterial activity against Meropenem-resistant Pseudomonas aeruginosa after 24 hrs by disc diffusion assay. The data set is classed as functional, organism-based. The procedure, abridged: (§3)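 LB-broth overnight cultures diluted 40-fold into fresh LB, shaken 1 h at 37 °C, to mid-log (OD600 ≈ 0.6). Lawn streaked on LB agar. Sterile filter-paper discs loaded with 10 µL of 2-fold serial dilutions, 32 to 1 µg/mL. Discs placed on plates, 24 h at 37 °C, then zone of inhibition measured.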

Data set [10] has as its system Staphylococcus aureus. Nature of the data set: Antibacterial activity against methicillin-susceptible Staphylococcus aureus ATCC 25923 up to 64 ug/ml after 24 hrs by broth dilution assay. It is filed as functional, organism-based. The procedure, abridged: as §1
The next data set concerns HepG2. The data set can be described thus: Cytotoxicity against human HepG2 cells after 24 hrs by MTT assay. The data set is classed as cell-based. Particulars: HepG2, 24 h.
Data set [11] concerns Enterococcus faecalis. The data set can be described thus: Antibacterial activity against Enterococcus faecalis VanB ATCC 51299 up to 64 ug/ml after 24 hrs by broth dilution assay. It is filed as functional, organism-based. The gist of the method: as §1
For data set [12], the system named is Staphylococcus aureus. The data set can be described thus: Antibacterial activity against methicillin-susceptible Staphylococcus aureus ATCC 25923 after 24 hrs by disc diffusion assay. It is filed as functional, organism-based. The gist of the method: as §2
Data set [13] relates to Escherichia coli. The data set can be described thus: Antibacterial activity against Escherichia coli ATCC 25922 compound formulated with carboxymethylcellulose. It is filed as functional, organism-based.
Data set [14] has as its system Enterococcus faecalis. Nature of the data set: Antibacterial activity against Enterococcus faecalis VanB ATCC 51299 after 24 hrs by disc diffusion assay. It is filed as functional, organism-based. The gist of the method:
as §2

In data set [15] the test system is Pseudomonas aeruginosa. The data set can be described thus: Antibacterial activity against Pseudomonas aeruginosa ATCC 10145 compound formulated with carboxymethylcellulose. It is filed as functional, organism-based.
The test system of data set [16] is Acinetobacter baumannii. Nature of the data set: Antibacterial activity against Meropenem-resistant Acinetobacter baumannii up to 64 ug/ml after 24 hrs by broth dilution assay. The data set is classed as functional, organism-based. The gist of the method:
(§4)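 Triplicate broth microdilution in LB and in MH broth. Overnight LB cultures diluted 40-fold into fresh broth, shaken 1 h at 37 °C to mid-log (OD600 ≈ 0.6), then diluted to 5 × 10⁵ cfu/mL. Added to 2-fold serial dilutions, 64 to 0.03 µg/mL, with DMSO at most 1.28%. Incubated 24 h at 37 °C; MIC is the lowest concentration with no visible growth. Tetracycline, vancomycin and colistin served as positive controls.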

The subject of data set [17] is Escherichia coli. The data set can be described thus: Antibacterial activity against Escherichia coli ATCC 25922 after 24 hrs by disc diffusion assay. The data set is classed as functional, organism-based. The procedure, abridged: as §2
Data set [18] concerns Pseudomonas aeruginosa. Nature of the data set: Antibacterial activity against Meropenem-resistant Pseudomonas aeruginosa up to 64 ug/ml after 24 hrs by broth dilution assay. The data set is classed as functional, organism-based. The procedure, abridged:
as §4

Data set [19] relates to Acinetobacter baumannii. The data set can be described thus: Antibacterial activity against Meropenem-resistant Acinetobacter baumannii after 24 hrs by disc diffusion assay. It is filed as functional, organism-based. The procedure, abridged: as §3
Data set [20] concerns Staphylococcus aureus. The data set can be described thus: Antibacterial activity against methicillin-susceptible Staphylococcus aureus ATCC 25923 compound formulated with carboxymethylcellulose. The data set is classed as functional, organism-based.
The test system of the next data set is HEK293. The data set can be described thus: Cytotoxicity against HEK293 cells after 24 hrs by MTT assay. As to conditions: Homo sapiens, HEK293, 24 h. The data set is classed as cell-based. (In general: Tetrazolium assays rely on reduction of a dye to a coloured formazan, in cell work by metabolically active cells.)

Converted amounts (≈) assume the structure as drawn. The source made the active and inactive calls. The calls are words filed in the database; no cut-off is given here.

What is called solubility (kinetic) is solubility judged after dilution from a stock solution rather than from solid. Consider `Cc1cc(=O)n2nc(CC(=O)c3ccccc3)[nH]c2n1` [ESSRAMYCIN], for which the solubility (kinetic) in data set [1] and in data set [5] was 150 µg/mL (≈ 559 µM) in each case. Moreover, the solubility thermodynamic at 72 h was found to be 175 µg/mL (≈ 652 µM) in data set [2] and 898 µg/mL (≈ 3350 µM) in [4]. Besides, in data set [3], the fraction unbound is 0.93.

In general, IC50 refers to the point on the concentration scale where inhibition reaches its midpoint. With `Cc1cc(=O)n2nc(CC(=O)c3ccccc3)nc2[nH]1` [ESSRAMYCIN], the inhibition result in the data set on Escherichia coli [6], with Klebsiella pneumoniae [7], with Bacillus subtilis, with Klebsiella pneumoniae [8], with Pseudomonas aeruginosa [9] and with Staphylococcus aureus [10] was “inactive” each time. For the same compound, the inhibition result in the data set with Enterococcus faecalis [11], in the data set on Staphylococcus aureus [12], with Escherichia coli [13], in the data set on Enterococcus faecalis [14], in the data set on Pseudomonas aeruginosa [15] and in the data set on Acinetobacter baumannii [16] was “inactive” each time. The inhibition result in the data set with Escherichia coli [17], in the data set on Pseudomonas aeruginosa [18], in the data set with Acinetobacter baumannii [19] and in the data set on Staphylococcus aureus [20] was “inactive” each time. In addition, the IC50 in the data set with HepG2 and in the data set on HEK293 was over 200 µM each time.
